MC4R barr agon: human MC4R agonism via beta-arrestin. U2OS MC4R beta-arrestin complementation, luminescence; percent of melanotan II response, DMSO zero. activation, % at 8.9 µM. 360,000 tested, 0.98% active;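 active = activation above a per-plate cutoff, the mean activation of sample wells on that plate plus 3 SD, cut at about 8% in these data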
EBI2 antag: blocks human EBI2 receptor beta-arrestin signaling; 360,000 tested, 0.81% active; P32249; AID 651636; EBI2 beta-arrestin recruitment, luminescence, 7a,25-OHC stimulated; inhibition, % at 5 µM; in the data active = inhibition above about 38%;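 note: enzyme fragment complementation signal reports receptor beta-arrestin coupling in cells; 0% = agonist plus DMSO wells and 100% = wells without agonist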
MC4R antag cAMP: human MC4R antagonism in cAMP assay; P32245; MC4R-expressing cells, MTII-stimulated cAMP, LANCE TR-FRET; inhibition, % at 6.5 µM; 360,000 tested, 0.48% active; AID 540295;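 active = inhibition above its plate's cutoff, the mean of tested wells on that plate plus 3 SD, cut at about 29% in these data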;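 note: 0% = Melanotan II alone and 100% = Melanotan II plus saturating MCL0020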
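System: U2OS-MC4R stable cell line; Technique: Eu-cAMP/anti-cAMP TR-FRET, emission 671 nm; Repeats: single well per compound; Also added: Melanotan II; Dosing: one concentration, 6.5 µM nominal; Schedule: 30-min compound, 1-h challenge, 1-h detection, room temperature.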
m5-HT2A agonist: activates the mouse 5-HT2A serotonin receptor | activation, % at 7.6 µM | CHO-K1 mHTR2A beta-arrestin complementation, luminescence; percent of 30 µM serotonin response | 360,000 tested, 0.66% active;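 active = activation above a run cutoff, the mean activation of all tested compounds plus 3 SD, cut at about 14% in these data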;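 note: 0% = plate median of compound wells and 100% = 30 µM serotonin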
Target sequence (P35363 whole entry, looked up): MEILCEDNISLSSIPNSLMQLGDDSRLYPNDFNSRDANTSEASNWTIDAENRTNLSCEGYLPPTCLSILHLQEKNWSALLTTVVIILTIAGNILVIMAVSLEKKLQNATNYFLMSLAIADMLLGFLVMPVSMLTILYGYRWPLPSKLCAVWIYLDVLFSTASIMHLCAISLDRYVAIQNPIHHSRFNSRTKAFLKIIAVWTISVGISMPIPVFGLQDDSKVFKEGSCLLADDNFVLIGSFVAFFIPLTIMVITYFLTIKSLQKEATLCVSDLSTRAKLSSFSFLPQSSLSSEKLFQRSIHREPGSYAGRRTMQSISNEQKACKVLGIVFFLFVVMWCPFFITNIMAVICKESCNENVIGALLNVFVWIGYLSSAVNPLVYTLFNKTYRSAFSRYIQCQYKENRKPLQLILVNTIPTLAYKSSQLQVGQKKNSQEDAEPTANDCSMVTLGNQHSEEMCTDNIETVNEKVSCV
MOR ag counter: OPRM1 agonism in mouse HTR2A counterscreen; activation, % at 9.3 µM; AID 624380; shares compounds with m5-HT2A agonist; 2,300 tested, 5.3% active; U2OS OPRM1 beta-arrestin PathHunter, luminescence; DMSO 0%, DAMGO 9.3 µM 100%;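 active = mean activation above the mean of DMSO-only wells plus 3 SD, cut at about 0.5% in these data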
m5-HT2A ag conf: mouse HTR2A agonism confirmed | shares compounds with m5-HT2A agonist | CHO-K1 PathHunter beta-arrestin recruitment, luminescence; DMSO 0%, 30 µM serotonin 100% | activation, % at 7.6 µM | 2,300 tested, 19% active | AID 624381;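 active = mean activation across triplicates above the hit threshold derived in the original primary screen, cut at about 15% in these data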
Starred values were filed as active, the others as inactive; ! = a repeat was not active. The list is not random: actives were taken first. Their share in the collection is about 2.8%.

COc1ccc(CCNC(=O)c2ccc3c(c2)S(=O)(=O)N=C2CCCCCN23)cc1OC was read as MC4R barr agon 0, EBI2 antag -10, MC4R antag cAMP 12 and m5-HT2A agonist 8.
`O=C(NCc1ccccn1)c1ccccc1OCc1ccccc1Cl` gave MC4R barr agon 0, EBI2 antag 4, MC4R antag cAMP 6, m5-HT2A agonist 24*, MOR ag counter 0 and m5-HT2A ag conf -6.
For COc1ccccc1-c1c(C(F)(F)F)oc2cc(OS(C)(=O)=O)ccc2c1=O the results were MC4R barr agon 0, EBI2 antag -24, MC4R antag cAMP 3, m5-HT2A agonist 26*, MOR ag counter 0 and m5-HT2A ag conf -2.
Screening CCOc1ccc(N(CC(=O)Nc2ccc(C)cc2)S(=O)(=O)c2c(C)noc2C)cc1 returned MC4R barr agon 1, EBI2 antag 15, MC4R antag cAMP -2 and m5-HT2A agonist 2.
CC(C)C[C@H]1CN([C@@H](Cc2ccccc2)CN2CCC[C@@H]2CN2C(=O)C(=O)NC[C@@H]2Cc2ccccc2)C(=O)C(=O)N1CCc1ccccc1 was read as EBI2 antag 9 and m5-HT2A agonist -3.
O=C1NC[C@H](Cc2ccccc2)N(C[C@H]2CCCN2C[C@H](Cc2ccc(O)cc2)N2C[C@H](Cc3ccc(O)cc3)N(CC3CCCCCC3)C(=O)C2=O)C1=O was read as MC4R barr agon -1, EBI2 antag 5, MC4R antag cAMP 2, m5-HT2A agonist 26*, MOR ag counter -1 and m5-HT2A ag conf 73*.
`Cc1nnc(NC(=O)c2nc(S(=O)(=O)Cc3ccccc3C)ncc2Cl)s1` gave MC4R barr agon 2, EBI2 antag 13, MC4R antag cAMP 22 and m5-HT2A agonist 1.
Screening CC(C)C(=O)NC(NCC1CCCO1)C(Cl)(Cl)Cl (configuration not stated) returned MC4R barr agon -2, EBI2 antag -10, MC4R antag cAMP 11, m5-HT2A agonist 17*, MOR ag counter -1 and m5-HT2A ag conf -2.
CCOc1ccc(N2C(=O)CC(NCCc3c[nH]c4ccccc34)C2=O)cc1 (configuration not stated) was read as MC4R barr agon -2, EBI2 antag 14, MC4R antag cAMP 3, m5-HT2A agonist 19*, MOR ag counter 0 and m5-HT2A ag conf -2.
For CCOC(=O)[C@H]1[C@H]2COc3ccc(C)cc3[C@@H]2N2C(=O)CN(Cc3ccco3)C(=O)[C@@]12C the results were MC4R barr agon -2, EBI2 antag -14, MC4R antag cAMP 3, m5-HT2A agonist 15*, MOR ag counter -1 and m5-HT2A ag conf -1.
`COC(=O)Cc1c(C)c2ccc(OCC(=O)N3CCCC(C)C3)c(C)c2oc1=O` (configuration not stated) gave MC4R barr agon -2, EBI2 antag -2, MC4R antag cAMP 7, m5-HT2A agonist 15*, MOR ag counter -1 and m5-HT2A ag conf 5.
For CCOc1ccc(NC(=O)c2ccc(S(=O)(=O)N(C)C)cc2)cc1 the results were MC4R barr agon -2, EBI2 antag 7, MC4R antag cAMP 4 and m5-HT2A agonist -3.
Screening COc1ccccc1Nc1nc(N2CCOCC2)nc(N2CCOCC2)n1 returned MC4R barr agon -2, EBI2 antag 8, MC4R antag cAMP 0, m5-HT2A agonist 16*!, MOR ag counter 0 and m5-HT2A ag conf 1.
`CC(Sc1ccc(Cl)cc1)C(=O)N(C)CC(=O)Nc1ccc(N2CCOCC2)cc1` (configuration not stated) gave MC4R barr agon -2, EBI2 antag -1, MC4R antag cAMP 6, m5-HT2A agonist 18*, MOR ag counter 0 and m5-HT2A ag conf 8.
For Oc1cc2c(cc1O)[C@@H](c1ccccc1)CNCC2 the results were MC4R barr agon 1, EBI2 antag -2, MC4R antag cAMP -7, m5-HT2A agonist 19*, MOR ag counter 0 and m5-HT2A ag conf 48*.
`CCC(=O)c1cn(CC(=O)Nc2ccccc2)c2ccccc12` gave MC4R barr agon 1, EBI2 antag 5, MC4R antag cAMP -2 and m5-HT2A agonist -1.
Screening COc1cccc(NC(=O)c2cc(-c3ccncc3)nc3c(C)cc(C)cc23)c1 returned MC4R barr agon 2, EBI2 antag -10, MC4R antag cAMP 2 and m5-HT2A agonist -1.
CC(=O)N1N=C(c2ccc(Cl)cc2)CC1c1ccco1 (configuration not stated) was read as MC4R barr agon 0, EBI2 antag 4, MC4R antag cAMP 3 and m5-HT2A agonist -2.
Screening FC(F)Oc1ccccc1/C=N/n1cnc2ccccc21 returned MC4R barr agon 3, EBI2 antag -1, MC4R antag cAMP 1 and m5-HT2A agonist 6.
Screening CCOC(=O)C(C(=O)N(C)C)c1ncc(C(F)(F)F)cc1Cl (configuration not stated) returned MC4R barr agon 4, EBI2 antag -6, MC4R antag cAMP -6, m5-HT2A agonist 19*, MOR ag counter -1 and m5-HT2A ag conf 2.
CC(Sc1ccc(Cl)cc1)C(=O)NCc1ccc2c(c1)OCO2 (configuration not stated) was read as MC4R barr agon 1, EBI2 antag -3, MC4R antag cAMP 11, m5-HT2A agonist 22*, MOR ag counter -1 and m5-HT2A ag conf 2.
`COc1cccc(C(=O)CSc2nnc(-c3cc(OC)cc(OC)c3)o2)c1` gave MC4R barr agon 0, EBI2 antag -3, MC4R antag cAMP 3 and m5-HT2A agonist 3.
Screening CC(C)(C)S(=O)N1Cc2cn(Cc3ccccc3)c(=O)cc2[C@@H]1CCO (some centres not stated) returned MC4R barr agon -1, EBI2 antag -5, MC4R antag cAMP -4 and m5-HT2A agonist -3.
For O=C(NCc1cccs1)C1CCCN1C(=O)Nc1cccc(F)c1 (configuration not stated) the results were MC4R barr agon -2, EBI2 antag -6, MC4R antag cAMP -2, m5-HT2A agonist 17*, MOR ag counter -1 and m5-HT2A ag conf -5.
`O=C([C@H](Cc1ccccc1)NS(=O)(=O)c1ccc(Cl)cc1)N1CC[C@@]2(O)CCCC[C@H]2C1` gave MC4R barr agon -1, EBI2 antag -8, MC4R antag cAMP -2, m5-HT2A agonist 17*, MOR ag counter -1 and m5-HT2A ag conf -5.
CN(C)C(=O)c1cccc(-c2cnc3cccnn23)c1 was read as MC4R barr agon 0, EBI2 antag -2, MC4R antag cAMP 3 and m5-HT2A agonist 2.
Screening CCOc1ccc(NC(=O)N2CCN(c3nc4ccccc4s3)CC2)cc1 returned MC4R barr agon 0, EBI2 antag -3, MC4R antag cAMP -2, m5-HT2A agonist 30*, MOR ag counter 0 and m5-HT2A ag conf 0.
For Cc1ccc2c(cnn2C(=O)CCC(=O)NCc2ccccc2Cl)c1 the results were MC4R barr agon 0, EBI2 antag -2, MC4R antag cAMP 1, m5-HT2A agonist 19*, MOR ag counter 0 and m5-HT2A ag conf -1.

Bioassay records as filed in PubChem.
